Data as given in ChEMBL document CHEMBL1156918, “5-Modified-2'-dU and 2'-dC as mutagenic anti HIV-1 proliferation agents: synthesis and activity” (J Med Chem, 2010).
pIC50: −log10 of the molar value. The source made the active and inactive calls. No cut-off for these calls is given here.

Assays:
[1] = test system: Human immunodeficiency virus 1; assay: Antiviral activity against HIV1 LAI in human CEM-SS cells assessed as RT activity after 4 to 8 serial passages with uninfected cells by serial passage experiment; assay type: functional, organism-based
Procedure, shortened: (§1)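 HIV-1 LAI at multiplicity 0.01 added to 2.5×10^5 CEM-SS cells in RPMI, 4 h at 37 °C. Cells washed twice in PBS, resuspended in 1 mL medium with or without analogue at 200 μM (100 μM where cytotoxicity required). Every 4 days an equal supernatant volume went to fresh CEM-SS cells, for eight cycles. RT activity in supernatants read at each passage.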

[2] = test system: Human immunodeficiency virus 1; assay: Antiviral activity against HIV1 LAI in human CEM-SS cells assessed as RT activity after 4 serial passages with uninfected cells by serial passage experiment; assay type: functional, organism-based; procedure, shortened: as §1
[3] = Cytotoxicity against human CEM-SS cells by MTT assay; assay type: cell-based
Procedure, shortened: (§2)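 Uninfected cells grown at 37 °C, 5% CO2, in RPMI 1640 with 10% FCS, penicillin, streptomycin and glutamine, were incubated with a range of compound concentrations (up to 200 μM), run alongside the 5-day antiviral assay. Viability was read as MTT reduction to formazan by OD at 540 nm. CC50 was taken from a median effect plot of the dose-effect data.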

[4] = test system: Human immunodeficiency virus 1; assay: Antiviral activity against HIV1 LAI in human CEM-SS cells assessed as RT activity after 8 serial passages with uninfected cells by serial passage experiment; assay type: functional, organism-based; procedure, shortened: as §1
[5] = test system: Human immunodeficiency virus 1; assay: Antiviral activity against HIV1 3B in human MT4 cells assessed as RT activity after 5 days by single passage assay; assay type: functional, organism-based; settings: Human immunodeficiency virus 1, 3B, MT4, 120 h
Procedure, shortened: (§3)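 MT-4 cells kept in RPMI 1640 with 10% FCS, penicillin, streptomycin and glutamine at 37 °C, 5% CO2. Infected with HIV-1 IIIB at 5 TCID50, 30 min adsorption, washed, resuspended at 10^5 cells/mL with serial compound dilutions. After 5 days, RT activity in the medium was measured. IC50 came from a median-effect plot. AZT was the positive control. Run twice.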

[6] = test system: Human immunodeficiency virus 1; assay: Induction of mutation in HIV1 LAI in human CEM-SS cells after 7 passages with uninfected cells; assay type: functional, organism-based
[7] = Cytotoxicity against human MT4 cells by MTT assay; assay type: cell-based; procedure, shortened: as §2
[8] = test system: Human immunodeficiency virus 1; assay: Antiviral activity against HIV1 LAI in human CEM-SS cells assessed as RT activity after 5 days by single passage assay; assay type: functional, organism-based; settings: Human immunodeficiency virus 1, LAI, 120 h
Procedure, shortened: as §3, with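 “CEM-SS cells” for “MT-4 cells”, “HIV-1 LAI” for “HIV-1 IIIB”, “at 20” for “at 5”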

NC(=O)Cc1cn([C@H]2C[C@H](O)[C@@H](CO)O2)c(=O)[nH]c1=O
Activity [1]: Active
Activity [2]: inactive
CC50 [3]: > 200 µM
Activity [4]: Active
pIC50 [5]: < 3.70
Activity [6]: inactive
CC50 [7]: > 200 µM
pIC50 [8]: < 3.70

O=c1[nH]c(=O)n([C@H]2C[C@H](O)[C@@H](CO)O2)cc1O
CC50 [3]: > 200 µM
pIC50 [5]: < 3.70
CC50 [7]: > 200 µM
pIC50 [8]: < 3.70

NC(=O)c1cn([C@H]2C[C@H](O)[C@@H](CO)O2)c(=O)[nH]c1=O
Activity [1]: Active
Activity [2]: inactive
CC50 [3]: > 200 µM
pIC50 [5]: < 3.70
Activity [6]: inactive
CC50 [7]: > 200 µM
pIC50 [8]: < 3.70

Cc1cn([C@H]2C[C@H](N=[N+]=[N-])[C@@H](CO)O2)c(=O)[nH]c1=O [ZIDOVUDINE]
CC50 [3]: > 1 µM
pIC50 [5]: 7.74
CC50 [7]: > 1 µM

NC(=O)Cc1cn([C@H]2C[C@H](O)[C@@H](CO)O2)c(=O)nc1N
CC50 [3]: > 200 µM
pIC50 [5]: < 3.70
CC50 [7]: > 200 µM
pIC50 [8]: < 3.70

NC(=O)c1cn([C@H]2C[C@H](O)[C@@H](CO)O2)c(=O)nc1N
CC50 [3]: > 200 µM
pIC50 [5]: < 3.70
CC50 [7]: > 200 µM
pIC50 [8]: < 3.70

NC(=O)Cn1c(=O)ccn([C@H]2C[C@H](O)[C@@H](CO)O2)c1=O
CC50 [3]: > 200 µM
pIC50 [5]: < 3.70
CC50 [7]: > 200 µM
pIC50 [8]: < 3.70

O=c1[nH]c(=O)n([C@H]2C[C@H](O)[C@@H](CO)O2)cc1CO
Activity [1]: Active
Activity [2]: inactive
CC50 [3]: 120 µM
Activity [4]: Active
pIC50 [5]: < 3.89
CC50 [7]: 130 µM
pIC50 [8]: 4.52

Nc1nc(=O)n([C@H]2C[C@H](O)[C@@H](CO)O2)cc1CO
Activity [1]: Active
Activity [2]: inactive
CC50 [3]: > 200 µM
pIC50 [5]: < 3.70
CC50 [7]: > 200 µM
pIC50 [8]: 4.62
